What all share (assay type): functional
Assay [1] relates to Staphylococcus aureus. As to the kind of experiment: Antimicrobial activity against heterogeneous vancomycin-intermediate Staphylococcus aureus assessed as susceptible isolates by agar dilution method. The method in brief:
(§1)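 MICs by agar dilution for all 200 MRSA blood isolates (oxacillin, rifampin, gentamicin, levofloxacin, erythromycin, vancomycin, teicoplanin, tigecycline, ceftobiprole, linezolid). Isolates were grouped by PAP-AUC ratio against S. aureus Mu3: below 0.9 VSSA, 0.9 to 1.3 hVISA, 1.3 or more VISA.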
A general note: Agar dilution tests growth on a series of plates holding different concentrations.

Assay [2] relates to Staphylococcus aureus. As to the kind of experiment: Antimicrobial activity against heterogeneous vancomycin-susceptible Staphylococcus aureus assessed as intermediate isolates by agar dilution method.
Assay [3] relates to Staphylococcus aureus. Nature of the assay: Antimicrobial activity against vancomycin-susceptible Staphylococcus aureus assessed as growth inhibition at 2 times MIC. Set-up: scale not given: the % may be the effect or the level left.
The test system of assay [4] is Staphylococcus aureus. As to the kind of experiment: Antimicrobial activity against heterogeneous vancomycin-intermediate Staphylococcus aureus assessed as growth inhibition at MIC. On the set-up: scale not given: the % may be the effect or the level left.
Assay [5] deals with Staphylococcus aureus. Nature of the assay: Antimicrobial activity against vancomycin-susceptible Staphylococcus aureus assessed as growth inhibition at 0.5 times MIC. Set-up: scale not given: the % may be the effect or the level left.
For assay [6], the system named is Staphylococcus aureus. As to the kind of experiment: Antimicrobial activity against heterogeneous vancomycin-intermediate Staphylococcus aureus assessed as growth inhibition at 0.5 times MIC. On the set-up: scale not given: the % may be the effect or the level left.
Assay [7] concerns Staphylococcus aureus. Nature of the assay: Antimicrobial activity against heterogeneous vancomycin-intermediate Staphylococcus aureus assessed as growth inhibition at 4 times MIC. On the set-up: scale not given: the % may be the effect or the level left.
Assay [8] has as its system Staphylococcus aureus. Nature of the assay: Antimicrobial activity against heterogeneous vancomycin-susceptible Staphylococcus aureus assessed as resistant isolates by agar dilution method.
For assay [9], the system named is Staphylococcus aureus. Nature of the assay: Antimicrobial activity against heterogeneous vancomycin-intermediate Staphylococcus aureus assessed as growth inhibition at 0.125 times MIC. Set-up: scale not given: the % may be the effect or the level left.
Assay [10] deals with Staphylococcus aureus. As to the kind of experiment: Antimicrobial activity against vancomycin-susceptible Staphylococcus aureus assessed as growth inhibition at 16 times MIC. Set-up: scale not given: the % may be the effect or the level left.
The subject of assay [11] is Staphylococcus aureus. As to the kind of experiment: Antimicrobial activity against heterogeneous vancomycin-intermediate Staphylococcus aureus assessed as resistant isolates by agar dilution method.
For assay [12], the system named is Staphylococcus aureus. As to the kind of experiment: Antimicrobial activity against heterogeneous vancomycin-susceptible Staphylococcus aureus assessed as susceptible isolates by agar dilution method. In short, it runs like this: as §1
Assay [13] relates to Staphylococcus aureus. Nature of the assay: Antimicrobial activity against heterogeneous vancomycin-intermediate Staphylococcus aureus by agar dilution method. In short, it runs like this: (§2)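 Agar-dilution MICs were measured on a subset of 200 blood MRSA isolates from China. Agents: oxacillin, rifampin, gentamicin, levofloxacin, erythromycin, vancomycin, teicoplanin, tigecycline, ceftobiprole and linezolid. Phenotype came from the PAP-AUC ratio of each isolate to S. aureus Mu3 (VSSA <0.9; hVISA 0.9 to 1.3; VISA ≥1.3), read on BHI agar with 0 to 8.0 mg/liter vancomycin after 48 h at 35°C.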

Assay [14] relates to Staphylococcus aureus. As to the kind of experiment: Antimicrobial activity against vancomycin-susceptible Staphylococcus aureus assessed as growth inhibition at MIC. Set-up: scale not given: the % may be the effect or the level left.
For assay [15], the system named is Staphylococcus aureus. As to the kind of experiment: Antimicrobial activity against vancomycin-susceptible Staphylococcus aureus assessed as growth inhibition at 0.25 times MIC. Set-up: scale not given: the % may be the effect or the level left.
Assay [16] has as its system Staphylococcus aureus. As to the kind of experiment: Antimicrobial activity against heterogeneous vancomycin-intermediate Staphylococcus aureus assessed as growth inhibition at 16 times MIC. On the set-up: scale not given: the % may be the effect or the level left.
Assay [17] relates to Staphylococcus aureus. Nature of the assay: Antimicrobial activity against heterogeneous vancomycin-intermediate Staphylococcus aureus assessed as intermediate isolates by agar dilution method. In short, it runs like this:
as §1

The subject of assay [18] is Staphylococcus aureus. Nature of the assay: Antimicrobial activity against heterogeneous vancomycin-intermediate Staphylococcus aureus assessed as growth inhibition at 2 times MIC. On the set-up: scale not given: the % may be the effect or the level left.
For assay [19], the system named is Staphylococcus aureus. As to the kind of experiment: Antimicrobial activity against heterogeneous vancomycin-intermediate Staphylococcus aureus assessed as growth inhibition at 0.25 times MIC. On the set-up: scale not given: the % may be the effect or the level left.
Assay [20] concerns Staphylococcus aureus. Nature of the assay: Antimicrobial activity against vancomycin-susceptible Staphylococcus aureus assessed as growth inhibition at 0.125 times MIC. On the set-up: scale not given: the % may be the effect or the level left.
Assay [21] relates to Staphylococcus aureus. Nature of the assay: Antimicrobial activity against vancomycin-susceptible Staphylococcus aureus by agar dilution method. The method in brief:
as §2

The subject of assay [22] is Staphylococcus aureus. Nature of the assay: Antimicrobial activity against vancomycin-susceptible Staphylococcus aureus assessed as growth inhibition at 4 times MIC. Set-up: scale not given: the % may be the effect or the level left.

Molecules are shown by their SMILES. In brackets after ≈: the same amount, converted by molar mass.

For orientation: MIC50 means the lowest concentration that inhibits either 50% of growth or 50% of the strains tested, depending on the study. The MIC90 is the lowest concentration that inhibits either 90% of growth or 90% of the strains tested, depending on the study. `CN[C@H](CC(C)C)C(=O)N[C@H]1C(=O)N[C@@H](CC(N)=O)C(=O)N[C@H]2C(=O)N[C@H]3C(=O)N[C@H](C(=O)N[C@H](C(=O)O)c4cc(O)cc(O)c4-c4cc3ccc4O)[C@H](O)c3ccc(c(Cl)c3)Oc3cc2cc(c3O[C@@H]2O[C@H](CO)[C@@H](O)[C@H](O)[C@H]2O[C@H]2C[C@](C)(N)[C@H](O)[C@H](C)O2)Oc2ccc(cc2Cl)[C@H]1O` [VANCOMYCIN]: the Activity in assay [1] worked out at 96.3%; in assay [2] it was 0%; in assay [3] it was 100%; in [4] it was 85.2%; in assay [5], 35.8%; in assay [6] it was 3.7%. The Activity in assay [7] was 100%; in assay [8] it was 0%; in [9], 0%; in [10], 100%; in assay [11], 0%; in assay [12], 100%. Besides, the Activity in assay [14] amounted to 99.4%; in assay [15], 0%; in assay [16], 100%; in assay [17], 3.7%; in [18], 96.3%; in assay [19], 0%. Besides, the figures for the Activity in [20] and in [22] were 0% and 100%, respectively. The MIC50 in [13] and in assay [21] was 1 µg/mL (≈ 0.69 µM) each time. Also, the figures for the MIC90 in [13] and in assay [21] were 2 µg/mL (≈ 1.38 µM) and 1 µg/mL (≈ 0.69 µM), respectively.
